Data published in ChEMBL document CHEMBL1139437, “Design, synthesis, and preliminary pharmacological evaluation of 4-aminopiperidine derivatives as N-type calcium channel blockers active on pain and neuropathic pain” (J Med Chem, 2004).

Key:
Rattus norvegicus [1] = experiment: Antihyperalgesic activity was evaluated in rat (sn) paw pressure test after 60 min at a dose of 50 ug intracerebroventricularly
Rattus norvegicus [2] = experiment: Antihyperalgesic activity was evaluated in rat (dx) paw pressure test after 45 min at a dose of 50 ug intracerebroventricularly
Rattus norvegicus [3] = experiment: Antihyperalgesic activity was evaluated in rat (sn) paw pressure test after 30 min at a dose of 50 ug intracerebroventricularly
[4] = molecular target: Voltage-dependent N-type calcium channel subunit alpha-1B (Rattus norvegicus) (UniProt Q02294); experiment: In vitro antagonism of N-type calcium channels expressed in PC12 cells was determined as the increase in intracellular calcium influx
Voltage-dependent N-type calcium channel subunit alpha-1B (Rattus norvegicus), sequence (Q02294 whole entry, looked up): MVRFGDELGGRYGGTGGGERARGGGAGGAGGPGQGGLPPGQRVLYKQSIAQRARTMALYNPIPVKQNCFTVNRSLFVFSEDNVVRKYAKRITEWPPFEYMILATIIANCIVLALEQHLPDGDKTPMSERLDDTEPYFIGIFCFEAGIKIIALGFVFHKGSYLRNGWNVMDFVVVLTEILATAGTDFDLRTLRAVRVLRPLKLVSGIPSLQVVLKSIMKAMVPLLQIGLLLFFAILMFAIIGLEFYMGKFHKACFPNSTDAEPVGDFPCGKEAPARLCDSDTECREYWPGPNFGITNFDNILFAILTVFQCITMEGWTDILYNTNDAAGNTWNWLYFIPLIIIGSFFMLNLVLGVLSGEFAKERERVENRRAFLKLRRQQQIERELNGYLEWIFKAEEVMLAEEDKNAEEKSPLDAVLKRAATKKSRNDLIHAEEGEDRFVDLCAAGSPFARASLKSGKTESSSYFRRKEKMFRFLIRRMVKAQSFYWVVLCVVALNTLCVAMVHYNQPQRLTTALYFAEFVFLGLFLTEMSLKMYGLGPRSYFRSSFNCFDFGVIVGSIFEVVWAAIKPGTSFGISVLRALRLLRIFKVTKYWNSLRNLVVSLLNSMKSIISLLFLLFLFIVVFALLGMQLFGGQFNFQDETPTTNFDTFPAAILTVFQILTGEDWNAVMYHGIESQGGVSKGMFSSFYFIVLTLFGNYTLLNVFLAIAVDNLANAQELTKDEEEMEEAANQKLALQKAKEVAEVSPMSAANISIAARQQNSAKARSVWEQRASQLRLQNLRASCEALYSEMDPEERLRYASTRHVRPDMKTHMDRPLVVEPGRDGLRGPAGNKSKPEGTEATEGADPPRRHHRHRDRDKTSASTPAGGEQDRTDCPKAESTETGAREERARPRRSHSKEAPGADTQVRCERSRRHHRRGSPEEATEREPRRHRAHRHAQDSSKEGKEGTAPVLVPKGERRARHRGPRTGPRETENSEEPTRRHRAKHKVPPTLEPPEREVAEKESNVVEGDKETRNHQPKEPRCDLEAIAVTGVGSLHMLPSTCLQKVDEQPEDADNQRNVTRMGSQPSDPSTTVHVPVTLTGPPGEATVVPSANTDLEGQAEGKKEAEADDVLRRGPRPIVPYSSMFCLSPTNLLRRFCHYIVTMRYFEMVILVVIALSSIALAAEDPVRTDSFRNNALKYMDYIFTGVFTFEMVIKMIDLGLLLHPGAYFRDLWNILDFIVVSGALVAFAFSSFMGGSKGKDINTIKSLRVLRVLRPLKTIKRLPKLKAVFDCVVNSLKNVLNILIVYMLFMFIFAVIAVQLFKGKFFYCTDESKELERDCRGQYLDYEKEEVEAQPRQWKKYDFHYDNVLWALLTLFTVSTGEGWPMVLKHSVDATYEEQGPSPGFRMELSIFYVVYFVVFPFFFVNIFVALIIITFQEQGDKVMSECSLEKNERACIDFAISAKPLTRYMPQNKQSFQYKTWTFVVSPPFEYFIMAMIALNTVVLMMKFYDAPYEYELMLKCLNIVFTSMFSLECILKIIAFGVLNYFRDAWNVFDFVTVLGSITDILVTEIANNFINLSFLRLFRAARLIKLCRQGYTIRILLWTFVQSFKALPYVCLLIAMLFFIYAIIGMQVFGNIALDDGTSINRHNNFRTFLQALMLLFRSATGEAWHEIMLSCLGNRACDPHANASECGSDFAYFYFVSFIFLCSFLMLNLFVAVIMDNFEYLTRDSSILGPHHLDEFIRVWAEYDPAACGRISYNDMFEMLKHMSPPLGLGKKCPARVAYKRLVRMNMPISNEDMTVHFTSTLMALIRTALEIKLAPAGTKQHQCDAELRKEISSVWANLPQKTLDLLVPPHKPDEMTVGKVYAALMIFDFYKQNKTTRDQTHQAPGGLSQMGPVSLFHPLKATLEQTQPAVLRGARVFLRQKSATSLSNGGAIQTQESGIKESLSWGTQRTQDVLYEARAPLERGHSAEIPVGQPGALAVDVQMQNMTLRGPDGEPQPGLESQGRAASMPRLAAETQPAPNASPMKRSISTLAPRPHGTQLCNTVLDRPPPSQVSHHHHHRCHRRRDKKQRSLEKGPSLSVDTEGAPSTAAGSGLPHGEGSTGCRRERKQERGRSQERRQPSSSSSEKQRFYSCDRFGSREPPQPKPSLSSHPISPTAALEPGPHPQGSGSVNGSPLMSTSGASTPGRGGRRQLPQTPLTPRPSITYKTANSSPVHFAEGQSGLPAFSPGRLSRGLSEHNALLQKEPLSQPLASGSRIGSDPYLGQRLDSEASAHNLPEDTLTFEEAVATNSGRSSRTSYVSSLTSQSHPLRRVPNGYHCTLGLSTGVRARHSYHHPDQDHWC

Rattus norvegicus [5] = experiment: Antihyperalgesic activity was evaluated in rat (dx) paw pressure test after 60 min at a dose of 50 ug intracerebroventricularly
Mus musculus [6] = experiment: Analgesic activity was evaluated in mouse hotplate test; expressed as licking latency after 15 min of treatment at a dose of 50 ug intracerebroventricularly; assay type: functional
Procedure, shortened: (§1)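 Male Swiss albino mice (23-30 g); icv injection of 5 μL (saline or H2O/DMSO 2:1) under brief anaesthesia. Paw-licking latency (s) on hot plate read before injection and every 15 min up to 60 min. Mice with pretest latency below 12 or over 18 s excluded; cutoff 45 s. Statistics against saline- or vehicle-treated controls.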

[7] = molecular target: Voltage-dependent N-type calcium channel subunit alpha-1B (Rattus norvegicus) (UniProt Q02294); experiment: In vitro antagonism of N-type calcium channels expressed in PC12 cells was determined as the increase in intracellular calcium influx in the presence of 10 uM nifedipine
Rattus norvegicus [8] = experiment: Antihyperalgesic activity was evaluated in rat (dx) paw pressure test after 30 min at a dose of 50 ug intracerebroventricularly
Mus musculus [9] = experiment: Analgesic activity was evaluated in mouse hotplate test; expressed as licking latency after 30 min of treatment at a dose of 50 ug intracerebroventricularly; assay type: functional
Procedure, shortened: as §1

Mus musculus [10] = organism: Mus musculus; experiment: Percentage analgesic efficacy when compared to morphine; assay type: functional; design: concentration or dose not given beside the values
Procedure, shortened: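 Male Swiss albino mice, hot-plate test, paw-licking latency; pretest 12–18 s required, cutoff 45 s. Icv injection of 5 μL under brief anaesthesia, in saline or H2O/DMSO 2:1, at maximal soluble dose. Latency read before and every 15 min after dosing. Efficacy = (peak latency − pretest) as % of the same value for morphine 10 μg/mouse icv; non-significant effects scored 0.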

Mus musculus [11] = experiment: Analgesic activity was evaluated in mouse hotplate test; expressed as licking latency after 45 min of treatment at a dose of 50 ug intracerebroventricularly; assay type: functional
Procedure, shortened: as §1

Rattus norvegicus [12] = experiment: Antihyperalgesic activity was evaluated in rat (sn) paw pressure test after 45 min at a dose of 50 ug intracerebroventricularly
Mus musculus [13] = experiment: Analgesic activity was evaluated in mouse hotplate test; expressed as licking latency after 15 min of treatment at a dose of 10 ug intracerebroventricularly; assay type: functional
Procedure, shortened: as §1

Mus musculus [14] = experiment: Analgesic activity was evaluated in mouse hotplate test; expressed as licking latency after 45 min of treatment at a dose of 10 ug intracerebroventricularly; assay type: functional
Procedure, shortened: as §1

Mus musculus [15] = experiment: Analgesic activity was evaluated in mouse hotplate test; expressed as licking latency after 30 min of treatment at a dose of 10 ug intracerebroventricularly; assay type: functional
Procedure, shortened: as §1

Rattus norvegicus [16] = experiment: Antihyperalgesic activity was evaluated in rat (sn) paw pressure test after 30 min at a dose of 10 ug intracerebroventricularly
Rattus norvegicus [17] = experiment: Antihyperalgesic activity was evaluated in rat (sn) paw pressure test after 60 min at a dose of 10 ug intracerebroventricularly
Rattus norvegicus [18] = experiment: Antihyperalgesic activity was evaluated in rat (dx) paw pressure test after 45 min at a dose of 10 ug intracerebroventricularly
Rattus norvegicus [19] = experiment: Antihyperalgesic activity was evaluated in rat (sn) paw pressure test after 45 min at a dose of 10 ug intracerebroventricularly
Rattus norvegicus [20] = experiment: Antihyperalgesic activity was evaluated in rat (dx) paw pressure test after 60 min at a dose of 10 ug intracerebroventricularly
Rattus norvegicus [21] = experiment: Antihyperalgesic activity was evaluated in rat (dx) paw pressure test after 30 min at a dose of 10 ug intracerebroventricularly
Mus musculus [22] = experiment: Analgesic activity was evaluated in mouse hotplate test; expressed as licking latency after 15 min of treatment at a dose of 40 ug intracerebroventricularly; assay type: functional
Procedure, shortened: as §1

Mus musculus [23] = experiment: Analgesic activity was evaluated in mouse hotplate test; expressed as licking latency after 45 min of treatment at a dose of 40 ug intracerebroventricularly; assay type: functional
Procedure, shortened: as §1

Mus musculus [24] = experiment: Analgesic activity was evaluated in mouse hotplate test; expressed as licking latency after 30 min of treatment at a dose of 40 ug intracerebroventricularly; assay type: functional
Procedure, shortened: as §1

Rattus norvegicus [25] = experiment: Antihyperalgesic activity was evaluated in rat (dx) paw pressure test after 60 min at a dose of 30 ug intracerebroventricularly
Rattus norvegicus [26] = experiment: Antihyperalgesic activity was evaluated in rat (sn) paw pressure test after 30 min at a dose of 30 ug intracerebroventricularly
Rattus norvegicus [27] = experiment: Antihyperalgesic activity was evaluated in rat (sn) paw pressure test after 45 min at a dose of 30 ug intracerebroventricularly
Mus musculus [28] = experiment: Analgesic activity was evaluated in mouse hotplate test; expressed as licking latency after 45 min of treatment at a dose of 30 ug intracerebroventricularly; assay type: functional
Procedure, shortened: as §1

Mus musculus [29] = experiment: Analgesic activity was evaluated in mouse hotplate test; expressed as licking latency after 15 min of treatment at a dose of 30 ug intracerebroventricularly; assay type: functional
Procedure, shortened: as §1

Rattus norvegicus [30] = experiment: Antihyperalgesic activity was evaluated in rat (dx) paw pressure test after 45 min at a dose of 30 ug intracerebroventricularly
Rattus norvegicus [31] = experiment: Antihyperalgesic activity was evaluated in rat (dx) paw pressure test after 30 min at a dose of 30 ug intracerebroventricularly
Mus musculus [32] = experiment: Analgesic activity was evaluated in mouse hotplate test; expressed as licking latency after 30 min of treatment at a dose of 30 ug intracerebroventricularly; assay type: functional
Procedure, shortened: as §1

Rattus norvegicus [33] = experiment: Antihyperalgesic activity was evaluated in rat (sn) paw pressure test after 60 min at a dose of 30 ug intracerebroventricularly
Mus musculus [34] = experiment: Analgesic activity was evaluated in mouse hotplate test; expressed as licking latency after 30 min of treatment at a dose of 20 ug intracerebroventricularly; assay type: functional
Procedure, shortened: as §1

Mus musculus [35] = experiment: Analgesic activity was evaluated in mouse hotplate test; expressed as licking latency after 45 min of treatment at a dose of 20 ug intracerebroventricularly; assay type: functional
Procedure, shortened: as §1

Mus musculus [36] = experiment: Analgesic activity was evaluated in mouse hotplate test; expressed as licking latency after 15 min of treatment at a dose of 20 ug intracerebroventricularly; assay type: functional
Procedure, shortened: as §1

## COc1ccc(C(C#N)(CCCN2CCC(NCCOc3ccccc3)CC2)C(C)C)cc1OC.O=C(O)C(=O)O (configuration not stated)
Rattus norvegicus [1]
  Activity: 60.6 g
Rattus norvegicus [2]
  Activity: 58.3 g
Rattus norvegicus [3]
  Activity: 59.5 g
[4]
  IC50: 700 nM
Rattus norvegicus [5]
  Activity: 54.8 g
Mus musculus [6]
  Latency: 22.3 s
[7]
  IC50: 400 nM
Rattus norvegicus [8]
  Activity: 61.7 g
Mus musculus [9]
  Latency: 20.8 s
Mus musculus [10]
  Efficacy: 61%
Mus musculus [11]
  Latency: 18.9 s
Rattus norvegicus [12]
  Activity: 64.7 g

## COc1ccc(CCNC2CCN(CCCC(C#N)(c3ccccc3)C(C)C)CC2)cc1OC.O=C(O)C(=O)O (configuration not stated)
Mus musculus [13]
  Latency: 16.6 s
Mus musculus [14]
  Latency: 17.5 s
Mus musculus [15]
  Latency: 18.1 s
Mus musculus [10]
  Efficacy: 0%

## COc1ccc(CCNC2CCN(Cc3ccccc3)CC2)cc1OC.Cl
Mus musculus [6]
  Latency: 15.5 s
Mus musculus [9]
  Latency: 16.7 s
Mus musculus [10]
  Efficacy: 0%
Mus musculus [11]
  Latency: 15.3 s

## CCCCNC1CCN(CCCC(c2ccccc2)c2ccccc2)CC1.O=C(O)C(=O)O
Mus musculus [13]
  Latency: 22.6 s
Mus musculus [14]
  Latency: 15.8 s
Rattus norvegicus [16]
  Activity: 57.5 g
Mus musculus [15]
  Latency: 22.4 s
Rattus norvegicus [17]
  Activity: 63 g
Mus musculus [10]
  Efficacy: 64%
Rattus norvegicus [18]
  Activity: 52.6 g
Rattus norvegicus [19]
  Activity: 61.2 g
Rattus norvegicus [20]
  Activity: 46.5 g
Rattus norvegicus [21]
  Activity: 50.3 g

## COc1ccc(CCNC2CCN(CCCC(c3ccc(F)cc3)c3ccc(F)cc3)CC2)cc1OC.Cl
Mus musculus [13]
  Latency: 21.5 s
Mus musculus [14]
  Latency: 16.6 s
Mus musculus [15]
  Latency: 16.3 s
Mus musculus [10]
  Efficacy: 51%

## CC(C)CC(N)C(=O)NC1CCN(C(=O)CCC(c2ccc(F)cc2)c2ccc(F)cc2)CC1.Cl (configuration not stated)
Rattus norvegicus [1]
  Activity: 63.2 g
Rattus norvegicus [2]
  Activity: 60.3 g
Rattus norvegicus [3]
  Activity: 55.9 g
Rattus norvegicus [5]
  Activity: 55.8 g
Rattus norvegicus [8]
  Activity: 62.5 g
Mus musculus [22]
  Latency: 23.2 s
Mus musculus [10]
  Efficacy: 71%
Mus musculus [23]
  Latency: 16.6 s
Mus musculus [24]
  Latency: 22.6 s
Rattus norvegicus [12]
  Activity: 61.3 g

## CCCCNC1CCN(C(=O)CCC(C#N)(c2ccc(OC)c(OC)c2)C(C)C)CC1.Cl (configuration not stated)
Rattus norvegicus [25]
  Activity: 32 g
Rattus norvegicus [26]
  Activity: 65 g
Rattus norvegicus [27]
  Activity: 56.9 g
Mus musculus [28]
  Latency: 17 s
Mus musculus [29]
  Latency: 18.7 s
Rattus norvegicus [30]
  Activity: 26.7 g
Rattus norvegicus [31]
  Activity: 28.4 g
Mus musculus [10]
  Efficacy: 0%
Mus musculus [32]
  Latency: 17.4 s
Rattus norvegicus [33]
  Activity: 59.3 g

## COc1ccc(CCNC2CCN(CCCC(C#N)(c3ccc(OC)c(OC)c3)C(C)C)CC2)cc1OC.O=C(O)C(=O)O (configuration not stated)
Mus musculus [13]
  Latency: 17.2 s
Mus musculus [14]
  Latency: 17.6 s
Mus musculus [15]
  Latency: 18.3 s
Mus musculus [10]
  Efficacy: 0%

## COc1ccc(C(C#N)(CCCNC2CCN(C/C=C/c3ccccc3)CC2)C(C)C)cc1OC.Cl (configuration not stated)
Mus musculus [34]
  Latency: 20.2 s
Mus musculus [10]
  Efficacy: 69%
Mus musculus [35]
  Latency: 16.2 s
Mus musculus [36]
  Latency: 24.3 s
